The source made the active and inactive calls. The calls are words filed in the database; no cut-off is given here.
Columns and labels:
[1] = molecular target: T1, M-phase inducer phosphatase 2 (Homo sapiens, UniProt P30305); test: Uncompetitive inhibition of N-terminal His6-tagged human CDC25B (377 to 550 residues) expressed in Escherichia coli BL21(DE3) cells using OMFP as substrate by double reciprocal Lineweaver-Burk plot analysis
T1 sequence (P30305 whole entry): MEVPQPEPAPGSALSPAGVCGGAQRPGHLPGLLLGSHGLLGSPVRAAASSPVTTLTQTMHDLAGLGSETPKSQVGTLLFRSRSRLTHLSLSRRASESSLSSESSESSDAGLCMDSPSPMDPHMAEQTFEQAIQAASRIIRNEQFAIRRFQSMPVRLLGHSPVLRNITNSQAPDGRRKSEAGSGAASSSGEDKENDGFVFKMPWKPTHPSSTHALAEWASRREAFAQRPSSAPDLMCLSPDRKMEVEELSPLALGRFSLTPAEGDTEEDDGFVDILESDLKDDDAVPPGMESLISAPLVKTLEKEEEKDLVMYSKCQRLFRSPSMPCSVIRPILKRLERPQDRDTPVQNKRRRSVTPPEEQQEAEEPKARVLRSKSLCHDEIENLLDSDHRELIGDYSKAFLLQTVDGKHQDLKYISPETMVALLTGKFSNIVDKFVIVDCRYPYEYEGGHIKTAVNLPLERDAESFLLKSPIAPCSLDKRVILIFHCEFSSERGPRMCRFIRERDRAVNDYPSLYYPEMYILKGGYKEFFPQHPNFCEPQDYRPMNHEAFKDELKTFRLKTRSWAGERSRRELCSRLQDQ
Procedure, shortened: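 Recombinant CDC25 form (15–25 nM) in 20 mM Tris-HCl pH 7.8, 0.5 mM TCEP, 1% (v/v) DMSO, with or without inhibitor. Reaction started with 0.5–25 µM OMFP; O-methylfluorescein formation followed continuously at 30°C (ex 485/em 530 nm). Initial rates (AU/min) analysed in Lineweaver-Burk plots for Vmax, KM and mechanism; Ki averaged from at least three independent experiments, only roughly estimated for mixed inhibition.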

[2] = tested on: A-375; test: Induction of cell cycle arrest in human A375 cells assessed as increase in accumulation at subG1 phase at 10 uM after 16 hrs by propidium iodide staining based flow cytometric method; format: functional
Procedure, shortened: (§1)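 Seeded at 3×10^5 cells/well for 24 h at 37°C, then exposed to 10 µM inhibitor or 0.5% (v/v) DMSO for 8 or 16 h. Trypsin-harvested, fixed in cold 70% ethanol at -20°C for 1 h, stained 30 min at 4°C with 50 µg/mL PI in non-lysis solution. Phase distribution (sub-G1, G0/G1, S, G2/M) read by FACScan; triplicate experiments, mean ± SE.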

[3] = tested on: A-375; test: Induction of cell cycle arrest in human A375 cells assessed as decrease in accumulation at G0/G1 phase at 10 uM after 16 hrs by propidium iodide staining based flow cytometric method; format: functional; procedure, shortened: as §1
[4] = tested on: A-375; test: Induction of cell cycle arrest in human A375 cells assessed as increase in accumulation at G2/M phase at 10 uM after 16 hrs by propidium iodide staining based flow cytometric method; format: functional; procedure, shortened: as §1
[5] = tested on: A2058; test: Induction of cell cycle arrest in human A2058 cells assessed as increase in accumulation at subG1 phase at 10 uM after 16 hrs by propidium iodide staining based flow cytometric method; format: functional; procedure, shortened: as §1
[6] = tested on: A2058; test: Induction of cell cycle arrest in human A2058 cells assessed as decrease in accumulation at G0/G1 phase at 10 uM after 16 hrs by propidium iodide staining based flow cytometric method; format: functional; procedure, shortened: as §1
[7] = tested on: A-375; test: Induction of cell cycle arrest in human A375 cells assessed as decrease in accumulation at G0/G1 phase at 10 uM after 8 hrs by propidium iodide staining based flow cytometric method; format: functional; procedure, shortened: as §1
[8] = tested on: A2058; test: Induction of cell cycle arrest in human A2058 cells assessed as increase in accumulation at G2/M phase at 10 uM after 8 hrs by propidium iodide staining based flow cytometric method; format: functional; procedure, shortened: as §1
[9] = tested on: A2058; test: Induction of cell cycle arrest in human A2058 cells assessed as decrease in accumulation at G0/G1 phase at 10 uM after 8 hrs by propidium iodide staining based flow cytometric method; format: functional; procedure, shortened: as §1
[10] = tested on: A-375; test: Inhibition of colony formation in human A375 cells at 0.625 to 10 uM after 10 days by crystal violet staining based assay; format: functional, cell-based
Procedure, shortened: (§2)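 Seeded in duplicate at 4×10^2 cells/well; after 2–3 days treated with 0.5% (v/v) DMSO or 0.625–10 µM inhibitor for 10 days at 37°C. Stained 1 h with 1% crystal violet in 50% ethanol; colonies of ≥50 cells counted, expressed as percentage, mean ± SE of at least three experiments.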

[11] = tested on: A2058; test: Inhibition of colony formation in human A2058 cells at 0.625 to 10 uM after 10 days by crystal violet staining based assay; format: functional, cell-based; procedure, shortened: as §2
[12] = tested on: A2058; test: Cytotoxicity against human A2058 cells at 2.5 uM after 72 hrs by MTT assay; format: functional, cell-based
Procedure, shortened: (§3)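 Cells seeded at 4×10^4/well, treated 24 h after plating with inhibitor or 0.5% (v/v) DMSO vehicle for 24, 48 or 72 h. MTT added, 3 h at 37°C under 5% CO2, formazan solubilised, absorbance at 570 nm. Viability in arbitrary units, mean ± SE of at least three independent experiments versus control. Cells grown in DMEM/10% FBS at 37°C, 5% CO2; BJ-5ta cultured in 4:1 DMEM/Medium 199 with hygromycin B.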

[13] = tested on: A2058; test: Cytotoxicity against human A2058 cells at 5 uM after 48 hrs by MTT assay; format: functional, cell-based; procedure, shortened: as §3
[14] = tested on: A2058; test: Cytotoxicity against human A2058 cells at 50 uM after 48 hrs by MTT assay; format: functional, cell-based; procedure, shortened: as §3
[15] = tested on: A2058; test: Cytotoxicity against human A2058 cells at 50 uM after 24 hrs by MTT assay; format: functional, cell-based; procedure, shortened: as §3
[16] = molecular target: T2, M-phase inducer phosphatase 2 (Homo sapiens) (UniProt P30305); test: Inhibition of N-terminal His6-tagged human CDC25B (377 to 550 residues) expressed in Escherichia coli BL21(DE3) cells at 10 uM by spectrofluorimetric analysis
T2 sequence (whole entry): T1 sequence (P30305 whole entry)

[17] = molecular target: T2, M-phase inducer phosphatase 2 (Homo sapiens); test: Inhibition of CDC25B in human A2058 cells assessed as increase in phosphorylated cdk1 level at 10 uM after 8 hrs by Western blot analysis; format: cell-based
Procedure, shortened: (§4)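 After 24 h at 3×10^5 cells, 8 h treatment with 10 µM inhibitor or 0.5% DMSO. Lysis in ice-cold modified RIPA with Na3VO4, NaF and protease inhibitors; Bradford-normalised equal protein on 12% SDS-PAGE. Rabbit polyclonal anti-p-Cdk1 overnight at 4°C, HRP secondary, ECL detection; β-actin loading control.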

[18] = molecular target: T2, M-phase inducer phosphatase 2 (Homo sapiens); test: Inhibition of CDC25B in human A375 cells assessed as increase in phosphorylated cdk1 level at 10 uM after 8 hrs by Western blot analysis; format: cell-based; procedure, shortened: as §4

For `CCOC(=O)c1cccc(Nc2cc(OC)cc3ccccc23)c1`, the Ki [1] was 8.5 µM, the Activity [2] was “Active” and the Activity [3] was “Active”. The Activity [4] was “inactive”, the Activity [5] was “inactive” and the Activity [6] was “Active”. For the same molecule, the Activity [7] was “Active”, the Activity [8] was “Active” and the Activity [9] was “Active”. The inhibition [10] was “Active”, the inhibition [11] was “Active” and the Activity [12] was “Active”. For the same molecule, the Activity [13] was “Active”, the Activity [14] was “Active” and the Activity [15] was “Active”. For the same molecule, the inhibition [16] was “inactive”, the inhibition [17] was “Active” and the inhibition [18] was “Active”.

From ChEMBL document CHEMBL4311947, “Discovery of Novel Naphthylphenylketone and Naphthylphenylamine Derivatives as Cell Division Cycle 25B (CDC25B) Phosphatase Inhibitors: Design, Synthesis, Inhibition Mechanism, and in Vitro Efficacy against Melanoma Cell Lines” (J Med Chem, 2019)
